The nature of data set [1]: AUC (0 to t) in […] mouse at 200 mg/kg, po after 24 hrs by LC/MS/MS analysis. The note with it: plasma. It counts as ADME, organism-based. On the set-up: time < 24 hr, dose 200 mg/kg, route oral.
Data set [2] is described as follows: Oral bioavailability in cynomolgus monkey at 5 mg/kg. In kind it is ADME, organism-based, Macaca fascicularis. Conditions: in vivo. The gist of the method: (§1)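 Single intravenous and oral doses given as the sodium salt in 5% DMSO/5% Cremophor EL/15% PEG400/15% HPCD/60% water. The iv/po doses were 10/20 mg/kg in mouse, 5.0/10 mg/kg in rat and 2.5/5.0 mg/kg in monkey. Oral AUCinf, iv t1/2 and clearance were also reported.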

Data set [3] can be described thus: Oral bioavailability in […] mouse at 100 mg/kg after 24 hrs by LC/MS/MS analysis. In kind it is ADME, organism-based. The note with it: in vivo. The gist of the method: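 Mouse 24-h exposure study with oral dosing at 100 mg/kg of the free form (not sodium salt). Formulated as a solution of 5% DMSO, 5% Cremophor EL, 15% PEG400, 15% HPCD and 60% water.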

The nature of data set [4]: AUC (0 to t) in […] mouse at 100 mg/kg, po after 24 hrs by LC/MS/MS analysis. In kind it is ADME, organism-based. Set-up: time < 24 hr, dose 100 mg/kg, route oral. The note with it: plasma.
Data set [5] can be described thus: AUC (0 to t) in […] mouse at 50 mg/kg, po after 24 hrs by LC/MS/MS analysis. In kind it is ADME, organism-based. On the set-up: time < 24 hr, dose 50 mg/kg, route oral. The note with it: plasma.
The test system of data set [6] is Mus musculus. Description: AUC (0 to t) in […] mouse assessed as dimethylcarbamic acid 6-chloro-4-methyl-2-oxo-3-[3-(sulfamoylamino)benzyl]-2H-chromen-7-yl ester level at 200 mg/kg, po after 24 hrs by LC/MS/MS analysis. Set-up: time < 24 hr, dose 200 mg/kg, route oral. It counts as ADME, organism-based, Plasma. The note with it: in vivo.
A short description of data set [7]: AUC (infinity) in cynomolgus monkey at 5 mg/kg, po. It counts as ADME, organism-based, Macaca fascicularis. Set-up: time infinity, dose 5 mg/kg, route oral. The note with it: plasma. The gist of the method: (§2)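 The sodium salt was dosed iv and po: mouse 10/20 mg/kg, rat 5.0/10 mg/kg, monkey 2.5/5.0 mg/kg. Vehicle was 5% DMSO/5% Cremophor EL/15% PEG400/15% HPCD/60% water. AUCinf was taken after po dosing; t1/2 was taken after iv dosing.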

The nature of data set [8]: Oral bioavailability in BALB-nu/nu mouse at 20 mg/kg. In kind it is ADME, organism-based. The note with it: in vivo. The gist of the method: as §1
Data set [9] is described as follows: AUC (infinity) in Crlj:CD rat at 10 mg/kg, po. It counts as ADME, organism-based. Set-up: time infinity, dose 10 mg/kg, route oral. The note with it: plasma. The gist of the method: as §2
A short description of data set [10]: AUC (infinity) in BALB-nu/nu mouse at 20 mg/kg, po. Set-up: time infinity, dose 20 mg/kg, route oral. It counts as ADME, organism-based. Conditions: plasma. The gist of the method:
as §2

A short description of data set [11]: Oral bioavailability in Crlj:CD rat at 10 mg/kg. It counts as ADME, organism-based. The note with it: in vivo. The gist of the method:
as §1

As to `Cc1c(Cc2cccc(N)c2)c(=O)oc2cc(OC(=O)N(C)C)c(Cl)cc12`, the exposure AUC(0-t) at 24 h in [1] stood at 29 µM·h. Same read-out and setting: the result for `Cc1c(Cc2cccc(NS(N)(=O)=O)c2)c(=O)oc2cc(OC(=O)N(C)C)c(Cl)cc12` reads 70 µM·h. Turning to `CNS(=O)(=O)Nc1cccc(Cc2c(C)c3cc(Cl)c(OC(=O)N(C)C)cc3oc2=O)c1`, the bioavailability in data set [2] is less than 5%; in [3], 10%. The molecule also returned an exposure AUC(0-t) at 24 h in data set [4] of 17 µM·h. For `Cc1c(Cc2cccc(NS(=O)(=O)N(C)C)c2)c(=O)oc2cc(OC(=O)N(C)C)c(Cl)cc12`, the exposure AUC(0-t) at 24 h in [5] is 3 µM·h. In [4], `Cc1c(Cc2cccc(NS(C)(=O)=O)c2)c(=O)oc2cc(OC(=O)N(C)C)c(Cl)cc12` showed an AUC(0-t) at 24 h of 41 µM·h.

`CCS(=O)(=O)Nc1cccc(Cc2c(C)c3cc(Cl)c(OC(=O)N(C)C)cc3oc2=O)c1` returned an AUC(0-t) at 24 h in data set [4] of 30 µM·h. With `CONS(=O)(=O)Nc1cccc(Cc2c(C)c3cc(Cl)c(OC(=O)N(C)C)cc3oc2=O)c1`, the area under the curve AUC(0-t) at 24 h in data set [4] is 62 µM·h. The same measure, in the same setting: to `Cc1c(Cc2cccc(NS(=O)(=O)NCC(F)(F)F)c2)c(=O)oc2cc(OC(=O)N(C)C)c(Cl)cc12` belongs 26 µM·h. Molecule `Cc1c(Cc2cccc(NS(=O)(=O)NCCC#N)c2)c(=O)oc2cc(OC(=O)N(C)C)c(Cl)cc12` returned an AUC(0-t) at 24 h in data set [1] of 25 µM·h.

With `Cc1c(Cc2cccc(NS(=O)(=O)NCCO)c2)c(=O)oc2cc(OC(=O)N(C)C)c(Cl)cc12`, the AUC(0-t) at 24 h in data set [1] stood at 14 µM·h. `COCCNS(=O)(=O)Nc1cccc(Cc2c(C)c3cc(Cl)c(OC(=O)N(C)C)cc3oc2=O)c1` had an AUC(0-t) at 24 h in data set [1] of 9 µM·h. Moreover, the AUCt in [6] came to 14 µM·h.

Molecule `CNS(=O)(=O)[N-]c1cccc(Cc2c(C)c3cc(Cl)c(OC(=O)N(C)C)cc3oc2=O)c1.[Na+]` displayed a bioavailability in data set [3] of 31%. The AUC(0-t) at 24 h in data set [4] is 51 µM·h. For the molecule `Cc1c(Cc2cccc(NS(N)(=O)=O)c2F)c(=O)oc2cc(OC(=O)N(C)C)c(F)cc12`, the bioavailability in data set [2] came to 30%; in [8], 51%; in data set [11], 62%. Also, the AUC(0-inf) in [7] was found to be 2.2 µM·h; in [9] it was 6 µM·h; in data set [10] it was 26 µM·h.

For orientation: AUC(0-t) means exposure summed from dosing to a finite time, without extrapolation to infinity. By bioavailability is commonly meant the share of a dose that reaches the circulation, judged against a reference dose that is usually intravenous. As a reminder, the AUC(0-inf) is total exposure, with the tail of the curve extrapolated.

Source of the values: ChEMBL document CHEMBL3085763, “The sulfamide moiety affords higher inhibitory activity and oral bioavailability to a series of coumarin dual selective RAF/MEK inhibitors” (Bioorg Med Chem Lett, 2013).
